Active and inactive are the calls of the source.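 Rule for the calls, unless noted: active = viability loss from added drug above about 55%, and viability with drug at most 40%, in both replicates (limit read from the data, passing the limit was not always enough); inconclusive = both conditions met in only one replicate; inactive = neither replicate meets both conditions.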
Key:
[1] = reducers of endogenous Her2 protein level, primary screen, SKBR3 breast tumor cells, AlphaScreen, ATP viability (AID 461;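 active = Her2 level under about 52% in both replicate screens, with viability over 70% of control, limit read from the data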;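 for Her2 level: lower value means less Her2 protein in the cells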;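 for viability: percent of carrier control wells set as 100% viability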); settings: 18-24 h, measured here: SKBR3 viability, ATP luminescence, at 10 µM
[2] = molecular target: Receptor tyrosine-protein kinase erbB-2 (Homo sapiens) (UniProt P04626); assay: as above; settings: 18-24 h, at 10 µM, stronger effect = lower value
[3] = SK-BR-3 cell growth inhibitors, pilot screen, 24 h, human (AID 572;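 active = viability at or below 10% of carrier control in both of two separate runs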;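 note: compound exposure lasted between 18 and 24 h rather than exactly 24 h; 100% = carrier-treated control wells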); settings: SK-BR-3 viability, CellTiter-Glo luminescence, at 10 µM, stronger effect = lower value
[4] = HUVEC growth inhibition – cell-based, human, primary screen (AID 575;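 active = viability at or below 30% in both replicate assays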;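 note: 100% = median of untreated cell wells with 0.1% DMSO on each plate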); settings: HUVEC proliferation, CellTiter-Glo luminescence, 72 h; at 10 µM; stronger effect = lower value
In short: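 System: primary human umbilical vein endothelial cells; Quantity: 1250 endothelial cells in each well; Buffer or medium: supplemented EBM, 2% fetal bovine serum; Doses: one dose, 10 µM final, 0.1% DMSO; Incubation: 72 h compound incubation; Technique: ATP-based CellTiter-Glo luminescent read; Evaluation: percent of median DMSO-control luminescence; Controls: vehicle and MePR control wells.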

[5] = growth inhibitors of H69AR lung tumor, primary screen, human, duplicate replicates (AID 580;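 active = viability at or under a set limit in both replicates, limit being median viability minus 3 SD, cut at about 48% in these data, passing the limit was not always enough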;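 note: 100% = mean luminescence of untreated wells and 0% = no signal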); settings: H69AR lung tumor cells viability, ATP luminescence, 72 h; at 10 µM; stronger effect = lower value
[6] = reversal of MRP1-mediated doxorubicin resistance, pilot screen, H69AR cells, doxorubicin co-treatment (AID 601); settings: CellTiter-Glo, 72 h, at 10 µM; for differential viability (reversal): stronger effect = higher value
[7] = 384-well plate pilot, post-Golgi transport modulator project, inhibition of yeast transport mutant growth (AID 636; in the data active = inhibition above about 31%); settings: absorbance 615 nm, about 18 h, stronger effect = higher value
[8] = growth suppression of yeast trafficking mutant, preliminary HTS, modulators of trafficking downstream of Golgi apparatus project, 1536-format plate, OD 615 nm (AID 637; in the data active = inhibition above about 30%); settings: yeast transport mutant growth, absorbance 615 nm, 18 h; stronger effect = higher value
[9] = H69AR cells + 2 uM doxorubicin, measured here: viability with 2 uM doxorubicin, stronger effect = lower value
[10] = H69AR cells, compound alone cytotoxicity

Receptor tyrosine-protein kinase erbB-2 (Homo sapiens), sequence (P04626 whole entry, looked up): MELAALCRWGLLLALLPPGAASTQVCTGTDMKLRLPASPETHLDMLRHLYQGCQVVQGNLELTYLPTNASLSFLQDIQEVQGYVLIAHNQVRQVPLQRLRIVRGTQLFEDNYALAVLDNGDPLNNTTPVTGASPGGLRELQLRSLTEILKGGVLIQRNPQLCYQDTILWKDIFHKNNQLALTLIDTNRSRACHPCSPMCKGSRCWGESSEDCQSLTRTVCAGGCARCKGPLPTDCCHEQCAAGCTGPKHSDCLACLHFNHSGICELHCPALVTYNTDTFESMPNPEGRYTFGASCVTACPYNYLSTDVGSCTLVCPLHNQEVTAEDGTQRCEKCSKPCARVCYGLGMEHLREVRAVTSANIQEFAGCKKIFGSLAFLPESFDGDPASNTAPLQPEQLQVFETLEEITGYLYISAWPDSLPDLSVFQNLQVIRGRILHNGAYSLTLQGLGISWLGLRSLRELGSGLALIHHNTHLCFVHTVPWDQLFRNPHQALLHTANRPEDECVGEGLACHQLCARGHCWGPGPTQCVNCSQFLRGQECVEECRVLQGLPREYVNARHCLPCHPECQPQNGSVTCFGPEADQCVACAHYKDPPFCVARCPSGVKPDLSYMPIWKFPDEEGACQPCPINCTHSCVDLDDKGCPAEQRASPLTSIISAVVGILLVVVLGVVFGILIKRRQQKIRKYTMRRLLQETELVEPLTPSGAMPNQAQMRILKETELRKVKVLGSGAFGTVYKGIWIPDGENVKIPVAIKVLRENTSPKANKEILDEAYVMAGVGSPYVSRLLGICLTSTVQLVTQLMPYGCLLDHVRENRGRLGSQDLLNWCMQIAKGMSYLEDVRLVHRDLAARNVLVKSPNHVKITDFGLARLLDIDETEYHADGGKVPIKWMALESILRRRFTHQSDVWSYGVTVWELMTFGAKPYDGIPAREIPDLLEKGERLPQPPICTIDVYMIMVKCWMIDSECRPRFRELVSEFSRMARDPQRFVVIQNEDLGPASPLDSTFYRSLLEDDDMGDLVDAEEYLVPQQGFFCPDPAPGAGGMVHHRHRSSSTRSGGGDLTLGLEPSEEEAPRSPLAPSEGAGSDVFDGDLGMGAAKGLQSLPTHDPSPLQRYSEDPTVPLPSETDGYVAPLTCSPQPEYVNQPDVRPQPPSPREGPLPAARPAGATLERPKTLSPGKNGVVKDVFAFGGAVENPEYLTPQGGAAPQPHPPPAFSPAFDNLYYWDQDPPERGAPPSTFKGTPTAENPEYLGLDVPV

SMILES | viability [1] | Her2 level [2] | viability [3] | viability [4] | viability [5] | differential viability (reversal) ([6]; H69AR cells + 2 uM doxorubicin) | viability [6, 9] | viability [6, 10] | inhibition [7] | inhibition [8]
O=C(c1cnn2c(C(F)F)cc(C3CC3)nc12)N1CCOCC1 | 104% | 102% (inactive) | 104% (inactive) | 107% (inactive) | 113% (inactive) | 19.2% (inactive) | 93.5% | 113% | -3.29% (inactive) | -10.2% (inactive)
Cc1nc(C)c(C(=O)C2=C(O)C(=O)N(CCN3CCOCC3)C2c2cccnc2)s1 (stereo not given) | 104% | 93% (inactive) | 104% (inactive) | 99.1% (inactive) | 97.4% (inactive) | 10.4% (inactive) | 87% | 97.4% | -3.95% (inactive) | 12.9% (inactive)
C=C(C)c1cccc(C(C)(C)NC(=O)Nc2ncccn2)c1 | 97.5% | 107% (inactive) | 97.5% (inactive) | 81% (inactive) | 66.7% (inactive) | -9% (inactive) | 75.7% | 66.7% | -4.08% (inactive) | -4.73% (inactive)
COc1ccc(NC(=O)c2cc(C(C)C)on2)c(OC)c1 | 93.5% | 85.5% (inactive) | 93.5% (inactive) | 79.5% (inactive) | 88% (inactive) | -2.67% (inactive) | 90.6% | 88% | 0.51% (inactive) | -2% (inactive)
Cc1nn(-c2ccc(F)cc2)c2sc(C(=O)O)cc12 | 99% | 103% (inactive) | 99% (inactive) | 72.9% (inactive) | 89.8% (inactive) | 5.49% (inactive) | 84.3% | 89.8% | 0% (inactive) | 1.64% (inactive)
O=c1c2ccccc2cnn1-c1nc2ccccc2s1 | 91% | 73% (inactive) | 91% (inactive) | 63.6% (inactive) | 81.6% (inactive) | 0.15% (inactive) | 81.4% | 81.6% | -7.3% (inactive) | -3.33% (inactive)
OC(COc1ccccc1)CN1C2=NCCCN2c2ccccc21 (stereo not given) | 80.5% | 79.5% (inactive) | 80.5% (inactive) | 97.4% (inactive) | 92.6% (inactive) | 7.67% (inactive) | 85% | 92.6% | -4.93% (inactive) | 3.11% (inactive)
C/C(=C\c1cc(C(=O)O)c(C)o1)CO | 102% | 126% (inactive) | 102% (inactive) | 108% (inactive) | 89.1% (inactive) | -8.12% (inactive) | 97.2% | 89.1% | -5.13% (inactive) | -0.33% (inactive)
COc1ccc(-n2ncc3c(NCCCN4CCOCC4)ncnc32)cc1 | 102% | 102% (inactive) | 102% (inactive) | 103% (inactive) | 109% (inactive) | 4.54% (inactive) | 104% | 109% | -6.13% (inactive) | 7.87% (inactive)
CCOC(OCC)P(=O)(C(C)C)C(C)C | 87% | 87% (inactive) | 87% (inactive) | 103% (inactive) | 91.8% (inactive) | 3.12% (inactive) | 88.6% | 91.8% | -1.17% (inactive) | -5.08% (inactive)
Cc1nc(N)c(C#N)c(-c2cccnc2)c1C | 94% | 83.5% (inactive) | 94% (inactive) | 74.3% (inactive) | 102% (inactive) | -13.1% (inactive) | 115% | 102% | -2.4% (inactive) | -2.86% (inactive)
C#CCSc1nnc(-c2ccccc2)c(=O)[nH]1 | 92.5% | 91% (inactive) | 92.5% (inactive) | 89.4% (inactive) | 94.7% (inactive) | 3.12% (inactive) | 91.5% | 94.7% | -3.92% (inactive) | -5.9% (inactive)
CCN(CC)CCCNS(=O)(=O)c1ccc(OC)cc1 | 114% | 89% (inactive) | 114% (inactive) | 103% (inactive) | 90.3% (inactive) | -8.58% (inactive) | 98.9% | 90.3% | -5.32% (inactive) | -2.3% (inactive)
COc1ccc(-c2cc3n(n2)CCc2nc4ccccc4n2-3)cc1 | 95.5% | 70% (inactive) | 95.5% (inactive) | 87% (inactive) | 93.3% (inactive) | 6.67% (inactive) | 86.7% | 93.3% | -5.2% (inactive) | 0.48% (inactive)
Cn1c(=O)oc2cc(S(=O)(=O)N3CCC(C(=O)Nc4ccc(OC(F)(F)F)cc4)CC3)ccc21 | 137% | 98.5% (inactive) | 137% (inactive) | 91.4% (inactive) | 33% (active) | -4.57% (inactive) | 37.5% | 33% | -5.92% (inactive) | 0.18% (inactive)
C/C(N)=C(/C#N)C(=O)CSc1nnc(Nc2cccc(C)c2)s1 | 114% | 79% (inactive) | 114% (inactive) | 77.5% (inactive) | 83.8% (inactive) | 7.75% (inactive) | 76% | 83.8% | -2% (inactive) | 0.65% (inactive)
COCCCN1C(=O)C(O)=C(C(=O)c2ccco2)C1c1ccc(Br)cc1 (stereo not given) | 102% | 89.5% (inactive) | 102% (inactive) | 99.5% (inactive) | 97.6% (inactive) | 10.2% (inactive) | 87.4% | 97.6% | -6.13% (inactive) | 0.81% (inactive)
CC(=O)c1c(NCCc2ccccc2)cc(C)oc1=O | 99.5% | 86% (inactive) | 99.5% (inactive) | 119% (inactive) | 101% (inactive) | 9.25% (inactive) | 91.5% | 101% | -2.57% (inactive) | -4.83% (inactive)
c1ccc(CC2CCN(c3nc4ccccc4n4nnnc34)CC2)cc1 | 84% | 86% (inactive) | 84% (inactive) | 88.6% (inactive) | 81.5% (inactive) | 8.36% (inactive) | 73.2% | 81.5% | 0% (inactive) | 1.5% (inactive)
O=C(OCC(=O)N1CCc2ccccc21)C1=COCCO1 | 89.5% | 90% (inactive) | 89.5% (inactive) | 88.4% (inactive) | 86.1% (inactive) | 18.2% (inactive) | 67.9% | 86.1% | -4.94% (inactive) | -0.32% (inactive)
CCN(CC)S(=O)(=O)c1ccc2oc(SCc3ccc(F)cc3)nc2c1 | 93.5% | 82.5% (inactive) | 93.5% (inactive) | 68.5% (inactive) | 80.1% (inactive) | -14.8% (inactive) | 95% | 80.1% | 0.54% (inactive) | -0.95% (inactive)
CCCC(=O)N=C1SC2CS(=O)(=O)CC2N1c1ccc(CC)cc1 (stereo not given) | 97.5% | 80% (inactive) | 97.5% (inactive) | 83.2% (inactive) | 93.2% (inactive) | 7.88% (inactive) | 85.4% | 93.2% | -5.33% (inactive) | 3.61% (inactive)
CN(C)c1ccc(/C=C/c2ccncc2)cc1 | 96% | 152% (inactive) | 96% (inactive) | 89.9% (inactive) | 90.5% (inactive) | 0.41% (inactive) | 90.1% | 90.5% | 3.03% (inactive) | 4% (inactive)
C=C(Cl)COC(=O)[C@H]1C2C=CC(C2)C1C(=O)O (stereo not given in full) | 99.5% | 120% (inactive) | 99.5% (inactive) | 106% (inactive) | 101% (inactive) | 3.48% (inactive) | 98% | 101% | -2.8% (inactive) | -6.67% (inactive)
CN(C)S(=O)(=O)c1ccc(C(=O)N2CCC(c3nc4ccccc4o3)CC2)cc1 | 82% | 83% (inactive) | 82% (inactive) | 95.1% (inactive) | 83% (inactive) | 8.86% (inactive) | 74.1% | 83% | -4.67% (inactive) | -6.07% (inactive)
C=CC(O)(C#CCN(CC)CC)c1ccccc1 (stereo not given) | 96.5% | 89% (inactive) | 96.5% (inactive) | 102% (inactive) | 99.9% (inactive) | 10.1% (inactive) | 89.9% | 99.9% | -2.03% (inactive) | -0.63% (inactive)
COc1cc(C(=O)Nc2cc(Cl)ccc2C)c(-n2cnnn2)cc1OC | 102% | 98% (inactive) | 102% (inactive) | 92.6% (inactive) | 94.9% (inactive) | 4.13% (inactive) | 90.8% | 94.9% | -8% (inactive) | 2.95% (inactive)
CCOC(=O)N1CCN(C(=O)CN2C(=O)COc3ccc(C)cc32)CC1 | 98% | 94.5% (inactive) | 98% (inactive) | 95.7% (inactive) | 94.2% (inactive) | 1.89% (inactive) | 92.3% | 94.2% | -2.89% (inactive) | 6% (inactive)

Source: PubChem BioAssay
